Test results: ChEMBL document CHEMBL3994644, “Discovery of AAT-008, a novel, potent, and selective prostaglandin EP4 receptor antagonist” (Bioorg Med Chem Lett, 2017)
In brackets after ≈: the same amount, converted by molar mass.

Key:
[1] = biological target: Prostaglandin E2 receptor EP4 subtype (Mus musculus, UniProt P32240); test: Antagonist activity at mouse recombinant EP4 receptor assessed as inhibition of PGE2-induced cAMP level by cell based assay; assay type: functional; settings: read-out: pA2 (converted)
Prostaglandin E2 receptor EP4 subtype (Mus musculus, UniProt P32240), sequence (P32240 whole entry): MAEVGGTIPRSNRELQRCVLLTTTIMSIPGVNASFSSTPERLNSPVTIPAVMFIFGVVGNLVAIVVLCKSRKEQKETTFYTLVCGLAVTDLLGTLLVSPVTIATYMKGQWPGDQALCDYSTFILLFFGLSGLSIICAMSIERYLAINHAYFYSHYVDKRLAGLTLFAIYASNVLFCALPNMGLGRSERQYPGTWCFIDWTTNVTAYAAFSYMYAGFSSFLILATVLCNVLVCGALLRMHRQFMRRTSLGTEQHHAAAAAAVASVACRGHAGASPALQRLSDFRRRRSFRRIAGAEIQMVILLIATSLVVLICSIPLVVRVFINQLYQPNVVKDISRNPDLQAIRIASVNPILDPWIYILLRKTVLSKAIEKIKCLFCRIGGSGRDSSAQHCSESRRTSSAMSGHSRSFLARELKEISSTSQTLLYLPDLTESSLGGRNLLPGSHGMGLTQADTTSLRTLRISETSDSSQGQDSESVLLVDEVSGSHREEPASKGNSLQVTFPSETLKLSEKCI
How it was run: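 Functional antagonism was measured as inhibition of PGE2-induced cAMP in cells transfected with rodent EP4 (mouse or rat). The value is expressed as pA2.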

[2] = biological target: Prostaglandin E receptor 4 (Canis lupus familiaris, UniProt Q9TU16); test: Antagonist activity at dog recombinant EP4 receptor
Prostaglandin E receptor 4, sequence (Q9TU16 whole entry): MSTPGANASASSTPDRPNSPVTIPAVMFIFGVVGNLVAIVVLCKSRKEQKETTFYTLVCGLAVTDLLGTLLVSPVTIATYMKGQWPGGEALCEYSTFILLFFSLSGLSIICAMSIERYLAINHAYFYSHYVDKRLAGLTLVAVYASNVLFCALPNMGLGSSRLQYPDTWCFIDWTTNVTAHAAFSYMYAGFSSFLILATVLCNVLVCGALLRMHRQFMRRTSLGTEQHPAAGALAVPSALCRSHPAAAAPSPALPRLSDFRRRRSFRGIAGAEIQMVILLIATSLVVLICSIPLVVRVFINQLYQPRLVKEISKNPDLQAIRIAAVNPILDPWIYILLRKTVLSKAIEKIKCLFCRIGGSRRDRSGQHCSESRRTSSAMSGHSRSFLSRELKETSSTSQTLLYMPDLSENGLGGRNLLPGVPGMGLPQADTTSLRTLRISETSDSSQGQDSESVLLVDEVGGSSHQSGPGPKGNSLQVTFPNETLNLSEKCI

Prostacyclin receptor = Prostacyclin receptor (Homo sapiens, UniProt P43119); test: Antagonist activity at human IP receptor
Prostacyclin receptor, sequence (P43119 whole entry): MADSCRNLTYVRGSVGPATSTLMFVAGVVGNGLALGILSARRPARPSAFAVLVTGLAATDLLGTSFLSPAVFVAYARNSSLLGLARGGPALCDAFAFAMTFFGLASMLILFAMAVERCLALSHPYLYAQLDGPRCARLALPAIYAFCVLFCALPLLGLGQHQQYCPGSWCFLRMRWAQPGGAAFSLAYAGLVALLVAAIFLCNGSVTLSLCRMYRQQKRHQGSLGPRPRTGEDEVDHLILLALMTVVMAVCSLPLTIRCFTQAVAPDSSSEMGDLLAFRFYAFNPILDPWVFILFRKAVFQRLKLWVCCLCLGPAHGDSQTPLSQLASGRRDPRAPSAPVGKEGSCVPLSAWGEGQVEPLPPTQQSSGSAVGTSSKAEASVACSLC

[3] = Half life in human liver microsomes; assay type: ADME, microsome
[4] = biological target: Prostaglandin E2 receptor EP4 subtype (Homo sapiens, UniProt P35408); test: Displacement of [3H]PGE from human EP4 receptor expressed in HEK293 cell membranes
Prostaglandin E2 receptor EP4 subtype (Homo sapiens, UniProt P35408), sequence (P35408 whole entry): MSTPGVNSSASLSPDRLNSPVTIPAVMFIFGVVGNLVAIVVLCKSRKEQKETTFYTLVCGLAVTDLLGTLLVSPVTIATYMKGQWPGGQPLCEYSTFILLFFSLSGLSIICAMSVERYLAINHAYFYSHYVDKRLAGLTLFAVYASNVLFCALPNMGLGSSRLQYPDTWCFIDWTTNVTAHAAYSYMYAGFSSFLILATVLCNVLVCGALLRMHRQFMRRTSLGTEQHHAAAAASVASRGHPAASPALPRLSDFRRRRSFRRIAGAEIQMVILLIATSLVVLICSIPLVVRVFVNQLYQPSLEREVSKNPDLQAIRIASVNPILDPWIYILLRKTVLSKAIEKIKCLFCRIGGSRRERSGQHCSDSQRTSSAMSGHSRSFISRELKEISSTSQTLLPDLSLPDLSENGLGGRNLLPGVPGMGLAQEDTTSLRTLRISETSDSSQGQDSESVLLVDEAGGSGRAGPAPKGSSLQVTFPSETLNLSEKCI
How it was run: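 Membrane binding assay using [3H]PGE2 with membranes from HEK-293 cells expressing human EP4. The value is expressed as Ki.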

[5] = Apparent permeability from apical to basolateral side in human Caco2 cells; assay type: ADME, cell-based; settings: Caco-2
How it was run: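 Caco-2 monolayer permeability (Papp, apical to basolateral) was measured under constant pH, with the apical side at pH 6.5 and the basolateral side at pH 7.4.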

[6] = biological target: T1, Prostaglandin E2 receptor EP1 subtype (Homo sapiens, UniProt P34995); test: Antagonist activity at human EP1 receptor
T1 sequence (P34995 whole entry): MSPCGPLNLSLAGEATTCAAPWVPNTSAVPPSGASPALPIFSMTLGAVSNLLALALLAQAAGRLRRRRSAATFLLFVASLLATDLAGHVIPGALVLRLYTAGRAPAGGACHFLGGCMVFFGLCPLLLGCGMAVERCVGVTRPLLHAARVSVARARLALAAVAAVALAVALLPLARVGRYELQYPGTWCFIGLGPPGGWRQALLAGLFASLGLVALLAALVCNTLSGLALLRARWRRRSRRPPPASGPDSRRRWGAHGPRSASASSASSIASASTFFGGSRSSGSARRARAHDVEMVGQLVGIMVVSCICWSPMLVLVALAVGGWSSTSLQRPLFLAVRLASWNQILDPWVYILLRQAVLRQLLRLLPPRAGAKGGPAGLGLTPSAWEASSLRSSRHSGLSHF

[7] = biological target: Prostaglandin E2 receptor EP2 subtype (Homo sapiens, UniProt P43116); test: Antagonist activity at human EP2 receptor
Prostaglandin E2 receptor EP2 subtype, sequence (P43116 whole entry): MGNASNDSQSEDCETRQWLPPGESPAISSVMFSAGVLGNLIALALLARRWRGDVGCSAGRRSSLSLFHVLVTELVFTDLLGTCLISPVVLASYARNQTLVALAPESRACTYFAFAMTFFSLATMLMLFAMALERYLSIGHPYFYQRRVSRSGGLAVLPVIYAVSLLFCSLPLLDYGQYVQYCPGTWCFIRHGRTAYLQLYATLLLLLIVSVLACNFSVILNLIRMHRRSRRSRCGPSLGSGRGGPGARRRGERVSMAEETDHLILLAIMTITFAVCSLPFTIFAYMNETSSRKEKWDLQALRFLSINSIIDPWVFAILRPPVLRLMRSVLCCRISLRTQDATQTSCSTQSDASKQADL

[8] = Antagonist activity at human DP receptor
[9] = Cmax in cynomolgus monkey at 1 mg/kg, po; assay type: ADME, organism-based, Macaca fascicularis; design: dose 1 mg/kg, route oral; settings: in vivo
How it was run: (§1)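 Single 1 mg/kg dose given IV or PO to rats, dogs and monkeys. Plasma pharmacokinetic parameters were derived and reported as mean SD, N = 4.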

[10] = Tmax in cynomolgus monkey at 1 mg/kg, po; assay type: ADME, organism-based, Macaca fascicularis; settings: in vivo
How it was run: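 Oral administration of the compound; Tmax is from plasma concentration–time profiles. Values are mean SD of N = 4 animals per species.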

[11] = AUC (0 to infinity) in cynomolgus monkey at 1 mg/kg, iv; assay type: ADME, organism-based, Macaca fascicularis; design: dose 1 mg/kg, route intravenous, time infinity; settings: in vivo; how it was run: as §1
[12] = Total clearance in Beagle dog at 1 mg/kg, iv; assay type: ADME, organism-based, Canis lupus familiaris; settings: in vivo
How it was run: (§2)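 A single intravenous injection at 1 mg/kg was given. Plasma concentration–time data gave total clearance (CL_total, mL/min/kg) and steady-state volume of distribution (Vd_ss, L/kg). Values are mean SD of N = 4 animals per species.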

[13] = Volume of distribution at steady state in cynomolgus monkey at 1 mg/kg, iv; assay type: ADME, organism-based, Macaca fascicularis; settings: in vivo, read-out: Vdss; how it was run: as §2
[14] = Elimination half life in Beagle dog at 1 mg/kg, po; assay type: ADME, organism-based, Canis lupus familiaris; settings: in vivo, read-out: beta t1/2 (converted); how it was run: as §1
CYP2D6 = CYP2D6 (Homo sapiens, UniProt P10635); test: Inhibition of CYP2D6 (unknown origin) at 1 uM relative to control; assay type: ADME
CYP2D6, sequence (P10635 whole entry): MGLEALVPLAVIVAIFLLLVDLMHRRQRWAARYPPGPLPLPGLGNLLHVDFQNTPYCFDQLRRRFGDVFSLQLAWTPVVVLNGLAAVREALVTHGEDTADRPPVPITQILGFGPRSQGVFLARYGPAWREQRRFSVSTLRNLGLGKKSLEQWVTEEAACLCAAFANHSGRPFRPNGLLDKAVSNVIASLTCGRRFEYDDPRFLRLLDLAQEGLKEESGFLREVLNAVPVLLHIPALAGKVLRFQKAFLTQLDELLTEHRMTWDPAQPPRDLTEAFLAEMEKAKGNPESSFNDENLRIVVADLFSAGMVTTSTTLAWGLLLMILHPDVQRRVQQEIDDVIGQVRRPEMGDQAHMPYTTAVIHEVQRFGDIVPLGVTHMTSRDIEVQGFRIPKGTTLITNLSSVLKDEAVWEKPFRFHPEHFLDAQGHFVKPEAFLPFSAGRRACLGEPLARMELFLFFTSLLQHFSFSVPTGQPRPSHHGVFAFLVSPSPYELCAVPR
How it was run: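 CYP1A, CYP2C9, CYP2C19, CYP2D6 and CYP3A activities were each tested with 1 µM test article. Results are given as percent inhibition of enzyme activity.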

[15] = Lipophilicity, log D of the compound at pH 6.5; assay type: physicochemical; settings: buffer
[16] = Solubility of the compound in pH 1.2 simulated gastric fluid; assay type: physicochemical
[17] = Solubility of the compound in pH 5.8 water for injection; assay type: physicochemical

Kb [1]: 1 nM
Ki [2]: 38 nM
Ki (Prostacyclin receptor): > 6000 nM
half-life [3]: > 2 h
IC50 [4]: 2.4 nM
Ki [4]: 0.97 nM
Papp A→B [5]: 20.1 ×10⁻⁶ cm/s
IC50 [6]: > 20000 nM
Ki [6]: > 6000 nM
IC50 [7]: 1890 nM
Ki [7]: 1840 nM
Ki [8]: > 6000 nM
Cmax [9]: 76 ng/mL
Tmax [10]: 8 h
AUC(0-inf) [11]: 3390 ng·h/mL
clearance [12]: 2.3 mL/min/kg
Vd [13]: 4.7 L/kg
half-life [14]: 7.95 h
inhibition at 1 µM (CYP2D6): < 5%
logD [15]: 1.5
solubility [16]: 0.29 µg/mL (≈ 0.699 µM)
solubility [17]: 4.3 µg/mL (≈ 10.4 µM)
Structure (SMILES): C[C@H](NC(=O)c1cc(Cl)cnc1Oc1cccc(F)c1)c1ccc(C(=O)O)cc1
